In data set [1] the test system is A549. Put plainly: Decrease in STAT3 protein expression in human A549 cells in STAT3 levels at 2 uM after 24 hrs by Western blot analysis. The format is functional, cell-based. In outline: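 A549 cells exposed at 2 μM final concentration and collected 24 h later. Total protein lysate extracted and immunoblotted with antibodies against the EGFR/STAT3 pathway proteins. Erlotinib-treated cells were the positive control and untreated cells the negative control.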
In general terms: A western blot detects proteins with antibodies after separation by electrophoresis.

In data set [2] the test system is A549. Put plainly: Induction of apoptosis in human A549 cells assessed as decrease in pro-caspase-9 levels at 2 uM after 24 hrs by Western blot analysis. Format: functional, cell-based.
The test system of data set [3] is A549. The experiment in a line: Induction of apoptosis in human A549 cells assessed as decrease in Bcl2 levels at 2 uM after 24 hrs by Western blot analysis. The format is functional, cell-based. Put shortly:
(§1)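 A549 cells given 2 μM final concentration for 24 h. Total lysate probed by western blot for apoptosis-related proteins (Bax, p53, p21, caspase-3, Bcl2). Erlotinib served as positive control and untreated cells as negative control.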

Another data set has as its system DU-145. The experiment in a line: Antiproliferative activity against human DU145 cells after 24 hrs by MTT assay. The format is functional, cell-based. As to conditions: DU-145, 24 h. Put shortly: (§2)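 Cells exposed to a range of compound concentrations; viability read by MTT assay. IC50 (concentration giving 50% growth inhibition) calculated and reported as mean ± S.D. of three independent experiments, each run in triplicate.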
In general terms: Tetrazolium assays rely on reduction of a dye to a coloured formazan, in cell work by metabolically active cells.

The test system of data set [4] is A549. Put plainly: Antiproliferative activity against human A549 cells after 24 hrs by MTT assay. Format: functional, cell-based. As to conditions: A549, 24 h. Put shortly:
as §2

In data set [5] the test system is A549. The experiment in a line: Induction of apoptosis in human A549 cells assessed as increase in p53 levels at 2 uM after 24 hrs by Western blot analysis. The format is functional, cell-based. Put shortly:
as §1

The subject of data set [6] is HEK293. The experiment in a line: Induction of apoptosis in HEK293 cells assessed as effect on Bcl2 levels after 24 hrs by Western blot analysis. The format is cell-based. As to conditions: human, hek293, 24 h.
Data set [7] deals with HEK293. The experiment in a line: Antiproliferative activity against HEK293 cells after 24 hrs by MTT assay. Format: cell-based. The note with it: Homo sapiens, HEK293, 24 h.
The subject of data set [8] is HEK293. Put plainly: Induction of apoptosis in HEK293 cells assessed as effect on p21 levels after 24 hrs by Western blot analysis. The format is cell-based. The note with it: human, hek293, 24 h.
In data set [9] the test system is HEK293. The experiment in a line: Induction of apoptosis in HEK293 cells assessed as effect on Bax levels after 24 hrs by Western blot analysis. The format is cell-based. The note with it: human, hek293, 24 h.
The subject of data set [10] is A549. The experiment in a line: Induction of apoptosis in human A549 cells assessed as increase in p21 levels at 2 uM after 24 hrs by Western blot analysis. Format: functional, cell-based. In outline: as §1
The next data set concerns MDA-MB-231. The experiment in a line: Antiproliferative activity against human MDA-MB-231 cells after 24 hrs by MTT assay. The format is functional, cell-based. The note with it: MDA-MB-231, 24 h. In outline:
as §2

Data set [11] concerns HEK293. Put plainly: Cell cycle arrest in HEK293 cells after 24 hrs by propidium iodide staining-based flow cytometric analysis. The note with it: human, hek293, 24 h. On the technique in general: A flow cytometer gives signals particle by particle.
Data set [12] has as its system HEK293. Put plainly: Induction of apoptosis in HEK293 cells assessed as effect on p53 levels after 24 hrs by Western blot analysis. The format is cell-based. The note with it: human, hek293, 24 h.
Data set [13] concerns A549. The experiment in a line: Induction of apoptosis in human A549 cells assessed as increase in Bax levels at 2 uM after 24 hrs by Western blot analysis. Format: functional, cell-based. In outline:
as §1

For data set [14], the system named is A549. Put plainly: Cell cycle arrest in human A549 cells assessed as accumulation of cells at G2/M phase at 2 uM after 24 hrs by propidium iodide staining-based flow cytometric analysis (reference value: 20.4%). The format is functional.

The text below walks through data of ChEMBL document CHEMBL4257446, “Synthesis and biological evaluation of chalcone-linked pyrazolo[1,5-a]pyrimidines as potential anticancer agents” (Medchemcomm, 2017).

The IC50 is the midpoint of a concentration-inhibition curve. Higher therefore signals lower potency.

Structures are written as SMILES. Activity calls are given as the source filed them. No cut-off for these calls is given here.

As for `COc1ccc(C(=O)/C=C/c2cc(-c3ccc(OC)cc3)n3nc(-c4ccccc4)cc3n2)cc1`, the outcome with A549 [1], in the data set on A549 [2], in the data set with A549 [3], in the data set on A549 [5], with A549 [10] and in the data set on A549 [13] was Active. For the same molecule, the 50% inhibitory concentration (IC50) in the data set with DU-145 was determined as 8.5 µM; in the data set on A549 [4], 2.9 µM; with HEK293 [7] it was 36.1 µM; with MDA-MB-231 it was 6.3 µM. Also, the Activity result in the data set on HEK293 [6] is “Non-Toxic”; in the data set with HEK293 [8], “Non-Toxic”; with HEK293 [9] it was “Non-Toxic”; with HEK293 [11], “Non-Toxic”; in the data set on HEK293 [12] it was “Non-Toxic”; with A549 [14], 29.6%.
